Experiments:
[1] = tested on: MOLM-13; experiment: Cell growth inhibition, CellTiter-Glo; assay type: cell-based
[2] = tested on: HOXA9 mRNA in MV4;11 cells; experiment: qRT-PCR gene expression in MV4; assay type: cell-based, human; conditions: 24h of treatment
Summary of the method: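 Total RNA from in vitro-grown cells isolated with RNeasy. cDNA made with a High-Capacity reverse transcription kit. TaqMan gene expression assays with gene-specific primers amplified HOXA9, MEIS1, ITGAM, GAPDH and HPRT1. Relative transcript levels calculated by the comparative Ct method.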

[3] = tested on: MV4;11; experiment: Cell growth inhibition, CellTiter-Glo; assay type: cell-based, human
[4] = tested on: MV4;11 subcutaneous tumors; experiment: MV4; assay type: in vivo, mice; conditions: 100 mg/kg daily for 26 days, oral gavage; 157 mm^3 at the beginning of the treatment
Summary of the method: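 Female C.B-17 SCID mice (5–6 weeks) implanted sc in the right flank with 5×10^6 MV4;11 cells in 1:1 Matrigel. Randomized once tumors reached the target volume. Dosed once daily by oral gavage at 10 ml/kg; vehicle 0.5% MC (400cP) + 0.2% Tween 80 (w/w). Body weight recorded daily. Calipers three times weekly; volume = 0.5×W×W×L; mean ± SEM. Regrowth followed to day 45 after treatment start.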

SMILES: C=CC(=O)N1C[C@@H]2C[C@H]1CN2S(=O)(=O)c1ccc(N2CC(CN3CCC([C@@](CN4CCC4)(c4cccc(F)c4)[C@H]4CCC[C@@H]4NC(=O)OC)CC3)(OC)C2)cc1 [Compound 24, Methyl ((1S,2R)-2-(1-(1-((1-(4-(((1S,4S)-5-acryloyl-2,5-diazabicyclo[2.2.1]heptan-2-yl)-sulfonyl)phenyl)-3-methoxyazetidin-3-yl)methyl)piperidin-4-yl)-2-(azetidin-1-yl)-1-(3-fluoro-phenyl)ethyl)cyclopentyl)carbamate]
- Fold more potent than compound 20 ([1]; MOLM-13): 8–10 fold
- Fold more potent than stereoisomer compound 25 ([1]; MOLM-13, ratio of IC50): 9 fold
- Concentration as low as which HOXA9 gene expression is effectively modulated [2]: 10 nM
- Fold more potent than compound 20 ([3]; MV4;11): 8–10 fold
- Fold more potent than stereoisomer compound 25 ([3]; MV4;11, ratio of IC50): 40 fold
- Average tumor volume on day 26 of the treatment [4]: 106 mm^3

SMILES: C=CC(=O)N1CC(S(=O)(=O)c2ccc(N3CC(CN4CCC([C@@](CN5CCC5)(c5cccc(F)c5)[C@H]5CCC[C@@H]5NC(=O)OC)CC4)(OC)C3)cc2)C1 [Compound 20, Methyl ((1S,2R)-2-(1-(1-((1-(4-((1-acryloylazetidin-3-yl)sulfonyl)phenyl)-3-methoxyazetidin-3-yl)methyl)piperidin-4-yl)-2-(azetidin-1-yl)-1-(3-fluorophenyl)ethyl)cyclopentyl)carbamate]
- Fold less potent than compound 19 in inhibiting growth ([1]; MOLM-13, ratio of IC50): 8 fold
- Fold less potent than compound 19 in inhibiting growth ([3]; MV4;11, ratio of IC50): 49 fold

SMILES: CCC(=O)N1C[C@@H]2C[C@H]1CN2S(=O)(=O)c1ccc(N2CC(CN3CCC([C@@](CN4CCC4)(c4cccc(F)c4)[C@H]4CCC[C@@H]4NC(=O)OC)CC3)(OC)C2)cc1 [Compound 26, Methyl ((1S,2R)-2-(2-(azetidin-1-yl)-1-(3-fluorophenyl)-1-(1-((3-methoxy-1-(4-(((1S,4S)-5-propionyl-2,5-diazabicyclo[2.2.1]heptan-2-yl)sulfonyl)phenyl)azetidin-3-yl)methyl)piperidin-4-yl)ethyl)cyclopentyl)carbamate]
- Times less potent than 24 in inhibition of cell growth ([1]; MOLM-13): > 10 times
- Times less potent than 24 in inhibition of cell growth ([3]; MV4;11): > 10 times

SMILES: C=CC(=O)N1CCC[C@H](S(=O)(=O)c2ccc(N3CC(CN4CCC([C@@](CN5CCC5)(c5cccc(F)c5)[C@H]5CCC[C@@H]5NC(=O)OC)CC4)(OC)C3)cc2)C1 [Compound 22, Methyl ((1S,2R)-2-(1-(1-((1-(4-(((S)-1-acryloylpiperidin-3-yl)sulfonyl)phenyl)-3-methoxy-azetidin-3-yl)methyl)piperidin-4-yl)-2-(azetidin-1-yl)-1-(3-fluorophenyl)ethyl)-cyclopentyl)carbamate]
- Times more potent than compound 21 ([1]; MOLM-13): 2 times
- Times more potent than compound 21 ([3]; MV4;11): 2 times

SMILES: C=CC(=O)N1CCC[C@@H](S(=O)(=O)c2ccc(N3CC(CN4CCC([C@@](CN5CCC5)(c5cccc(F)c5)[C@H]5CCC[C@@H]5NC(=O)OC)CC4)(OC)C3)cc2)C1 [Compound 23, Methyl ((1S,2R)-2-(1-(1-((1-(4-(((R)-1-acryloylpiperidin-3-yl)sulfonyl)phenyl)-3-methoxy-azetidin-3-yl)methyl)piperidin-4-yl)-2-(azetidin-1-yl)-1-(3-fluorophenyl)ethyl)cyclopentyl)-carbamate]
- Times more potent than compound 21 ([1]; MOLM-13): 2 times
- Times more potent than compound 21 ([3]; MV4;11): 2 times

SMILES: COC(=O)N[C@H]1CCC[C@@H]1[C@](CN1CCC1)(c1cccc(F)c1)C1CCN(CC2(OC)CN(c3ccc(S(=O)(=O)C4CN(C(=O)/C=C/CN(C)C)C4)cc3)C2)CC1 [Compound 19, Methyl ((1S,2R)-2-(2-(azetidin-1-yl)-1-(1-((1-(4-((1-((E)-4-(dimethylamino)but-2-enoyl)-azetidin-3-yl)sulfonyl)phenyl)-3-methoxyazetidin-3-yl)methyl)piperidin-4-yl)-1-(3-fluorophenyl)ethyl)cyclopentyl)carbamate]
- Fold more potent than compound 17 in inhibiting proliferation ([1]; MOLM-13, ratio of IC50): 9 fold
- Fold more potent than compound 17 in inhibiting proliferation ([3]; MV4;11, ratio of IC50): 72 fold
